# Hits are enriched below; roughly 0.97% of the tested compounds scored in any of these assays.
# TNF death inh = inhibitors of TNF-alpha induced necroptosis in Jurkat FADD-/- cells | Jurkat FADD-/- TNF necroptosis rescue, ATP luminescence, 24 h; 0 = TNF only, 100 = no-TNF cells | activation (protection from cell death), % at 10 µM | actives 0.068% (n = 220,000) | AID 463075;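 active means activation, meaning protection from cell death, of at least 50% relative to plate controls; inactive means activation below 50%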;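 further: necroptosis triggered by 40 ng/mL TNF-alpha added together with compound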
# B2AR ag = human beta-2 adrenergic receptor agonism by FAP; P07550; response, % (test concentration not listed); actives 0.43% (n = 340,000); Am2.2-beta2AR cells, FAP receptor internalization, flow cytometry;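 active means response above a set limit, near 3 SD of response in nonfluorescent compounds, cut at about 42% in these data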
# Target sequence (P07550 whole entry, looked up): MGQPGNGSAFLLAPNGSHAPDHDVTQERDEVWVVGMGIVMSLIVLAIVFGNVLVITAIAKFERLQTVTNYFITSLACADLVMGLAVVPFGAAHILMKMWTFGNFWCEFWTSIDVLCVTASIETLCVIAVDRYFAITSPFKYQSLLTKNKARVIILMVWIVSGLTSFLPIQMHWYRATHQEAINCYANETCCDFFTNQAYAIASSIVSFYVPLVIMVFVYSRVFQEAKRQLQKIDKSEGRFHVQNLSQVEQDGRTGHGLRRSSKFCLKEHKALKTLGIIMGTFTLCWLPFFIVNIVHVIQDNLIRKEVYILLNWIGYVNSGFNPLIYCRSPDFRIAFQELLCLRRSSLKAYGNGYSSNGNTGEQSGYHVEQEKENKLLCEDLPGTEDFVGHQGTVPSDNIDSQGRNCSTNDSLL
# zVAD death inh = L929 zVAD cell death inhibition | actives 0.38% (n = 220,000) | viability rescue, % at 10 µM | L929 zVAD necroptosis rescue, ATP luminescence, 24 h; with zVAD 60 µM;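 active means activation, scaled between plate controls, above about 75%, limit read from the data; inactive means activation under that limit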;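 further: 0% = zVAD with DMSO and 100% = DMSO alone without zVAD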
# Mdm2 ligase inh = blocks human Mdm2 ubiquitin ligase activity. signal enhancement, % at 5 µM. cell-based MDM2 ubiquitination luciferase reporter, 2 h; 0 = plate control, 100 = twice control, blank-subtracted. AID 1230. actives 0.11% (n = 210,000);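 active means signal enhancement of 30% or more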;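 further: luminescence tracks abundance of the self-degrading MDM2-luciferase fusion protein; higher signal means inhibition of MDM2 E3 ligase activity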
#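 System: stable MDM2–luciferase fusion reporter cells / Input: 2000 cells seeded into each well / Schedule: 4 h settle plus 2 h compound, 37 °C / Compound: single-point 5 µM / Buffer or medium: cells held in DMEM / Benchmarks: control and blank well means / Evaluation: percent signal gain over controls, blank-subtracted / Measured by: luciferase luminescence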
# Dynein transport = blocks dynein driven cargo transport along microtubules; 3617.4 mouse cells, GR-EGFP nuclear translocation imaging; test concentration mostly 20 µM; stimulated with dexamethasone, 1 µM; stronger effect = lower value; actives 0.47% (n = 220,000); z-score, hits read low; AID 1381;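 active means plate z-score of nuclear minus cytoplasmic receptor signal below a set negative limit, without overly bright fluorescence or cell loss, cut at about -3.5 in these data, passing the limit was not always enough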;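 further: z-score of nuclear minus cytoplasmic ring GR-EGFP intensity difference per well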
#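 Also added – dexamethasone, 1.0 µM final · Buffer or medium – tet-free, stripped-serum medium · Schedule – induction 48 h, compound 1 h, agonist 30 min · Detection – formaldehyde fixation, Hoechst nuclear stain, 10x automated fluorescence imaging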
# zVAD death conf = confirmed blocker of zVAD induced death in L929 cells | L929 zVAD-induced necroptosis rescue, ATP luminescence, 24 h | AID 463117 | shares compounds with zVAD death inh | activation (protection from necroptosis), % at 10 µM | actives 16% (n = 760);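 active means mean protection from necroptosis of at least 50% over duplicate tests; inactive means mean protection below 50%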;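 further: 0% = cells with zVAD alone and 100% = vehicle cells without zVAD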
# * = called active by the depositor; nt = no result given.
SMILES,TNF death inh,B2AR ag,zVAD death inh,Mdm2 ligase inh,Dynein transport,zVAD death conf
Cc1ccc(NC(=O)COC(=O)c2ccc3c(c2)NC(=O)C2CCCN32)cc1 (stereo unspecified),-2,-1,83*,-18,-0.89,48
CCN(C(=O)c1c(C)cc(=O)oc1C)c1ccc2c(c1)OCO2,-2,2,0,-24,0.32,nt
O=C(C=Cc1ccccc1)c1c[nH]c2ccccc2c1=O,nt,-5,nt,nt,nt,nt
COC(=O)c1ccc(/C=N/Nc2nc(C)c(C)s2)cc1,11,4,80*,-25,3.1,2
O=C(c1cccc([N+](=O)[O-])c1)n1nc(-c2ccccc2)nc1NCc1ccccc1,4,14,80*,-17,0.19,3
O=S(=O)(CC(CN1CCCC1)N1CCCC1)c1ccc2ccccc2c1 (stereo unspecified),-11,4,82*,-10,-2.4,46
COC(C(=O)Nc1ccc(S(=O)(=O)Nc2ccc(F)cc2)cc1)c1ccccc1 (stereo unspecified),24,-2,2,-13,0.76,nt
Cc1cccc(NC(=O)NCCc2ccc(Cl)cc2)c1,2,-5,2,-3,-0.083,nt
O=C(Nc1nccs1)c1ccc(S(=O)(=O)c2ccccc2)cc1,7,1,1,3,1.4,nt
Cc1ccc(C(=O)Nc2cccc(C(F)(F)F)c2)cc1Nc1ccccn1,3,5,79*,9,0.2,65*
COc1ccc(-c2cc(=O)c3c(O)cc(O)cc3o2)cc1,nt,9,nt,nt,nt,nt
O=C(OCn1ncc(Cl)c(Cl)c1=O)c1cccc(C(F)(F)F)c1,-17,42,99*,10,-1.3,21
Cc1c(-c2ccc(Cl)cc2)oc(=O)c2c(N)n(-c3ccccc3)nc12,2,-1,0,-11,-0.066,nt
Nc1c(N2CCCC2)cc(Cl)c2nonc12,-5,-3,1,-11,-2.1,nt
Nc1ccc(Nc2ccccc2N)cc1,-17,-12,9,9,-1.1,nt
CCCC(=O)n1nc(-c2cccnc2)nc1NCc1ccccc1,2,-2,79*,14,0.23,1
Cc1cn(-c2cc(C(=O)Nc3ccc(C)c(NC(=O)C(=O)c4c[nH]c5ccccc45)c3)cc(C(F)(F)F)c2)cn1,-10,4,77*,12,-0.069,71*
COc1ccc2nc(NC(=O)CCNC(=O)c3ccccc3Cl)sc2c1,2,-1,78*,-8,1.4,3
CCOc1ccc(-c2c(C#N)c(N)nc3sc(C(=O)c4ccccc4)c(N)c23)cc1,-3,10,1,nt,0.78,nt
CCN(CC)S(=O)(=O)c1cccc2cccnc12,0,0,2,-15,1.3,nt
CC(=O)c1cnc2cc(-c3ccccc3)nn2c1C,-1,1,82*,-32,-0.36,2
COc1ccccc1OCCNC(=O)c1ccc(Br)cc1,nt,-12,nt,nt,nt,nt
N#Cc1ccsc1NC(=O)CSc1nnnn1-c1ccc(O)cc1,2,7,76*,3,0.064,41
CC(C)CN1C(=O)c2ccc(C(=O)NCc3ccc4c(c3)OCO4)cc2C1=O,0,-2,0,5,0.45,nt
C=CCOc1ccc(/C=N/Nc2ccccn2)cc1OC,8,10,85*,-11,0.82,1
SMILES,TNF death inh,B2AR ag,zVAD death inh,Mdm2 ligase inh,Dynein transport,zVAD death conf
Cc1cc(C(=O)N/N=C/c2ccc(-c3cccc(Cl)c3)o2)n[nH]1,23,19,75*,5,-0.12,7
COc1ccc(NC(=O)c2ccc(S(=O)(=O)N3CCCCC3)cc2)c(OC)c1,nt,-2,nt,nt,nt,nt
COC(=O)c1c(NC(=O)Cc2cccs2)sc(C(=O)NC2CCCCC2)c1C,-2,-2,1,nt,0.3,nt
N/C(=N\OC(=O)/C=C/c1ccccc1)c1ccccn1,-5,-6,0,-43,0.29,nt
O=C(COc1ccccc1)Nc1ccc(S(=O)(=O)N2CCCCCC2)cc1,1,6,1,-7,1.2,nt
Cc1cc(C)cc(NC(=O)Nc2ccc(N3CCCCC3)cc2)c1,2,7,77*,-10,0.34,34
CCOc1ccccc1NC(=O)Nc1ccccn1,-1,0,79*,-12,-0.53,3
O=C(c1cc(COc2ccc(F)cc2Cl)on1)N1C[C@H]2CC[C@H]1C2,nt,-10,nt,nt,nt,nt
CCNC(=O)c1c(O)c2ccccc2[nH]c1=O,55*,-10,76*,-8,-0.055,2
Cc1ccc2c(c1)C1CN(C)CCC1N2C(=O)Nc1ccc(Cl)cc1 (stereo unspecified),11,1,82*,-16,-0.44,8
Cc1ccc([C@@H]2C[C@H]3CN(Cc4cccc(Cl)c4)C(=O)[C@]34CCCN24)o1,0,-5,-2,0,0.51,nt
COc1ccc(NC(=O)c2ccc(S(=O)(=O)C(F)F)cc2)c(OC)c1,0,7,77*,-1,0.088,1
COc1ccc(/C=C/C(=O)c2ccc(C(=O)/C=C/c3ccc(OC)c(OC)c3)cc2)cc1OC,nt,26,nt,nt,nt,nt
Clc1ccc(C=NNc2ccccn2)c(Cl)c1,nt,4,nt,nt,nt,nt
Clc1cccc(Nc2nc(-c3ccncc3)nc3ccccc23)c1,4,6,5,-12,-0.67,nt
CC1CCc2sc(C(=O)N3CCC(C(N)=O)CC3)cc2C1 (stereo unspecified),nt,3,nt,nt,nt,nt
O=C(COC(=O)c1ccc(O)cc1)Nc1ccc(Cl)cc1,2,nt,78*,-8,0.012,21
N#CC(C#N)=C1C=CC=CN1/C(=C\c1ccco1)C(=O)c1ccc(-c2ccccc2)cc1,-4,18,99*,11,-2.4,25
Cc1cccc(Nc2nc3c(s2)CCCC3)c1,3,2,2,9,-0.5,nt
CCN(CCO)c1ccc(N=Nc2cc(C)[nH]n2)cc1,26,0,85*,-90,-0.66,34
Clc1ccc(COn2ccnc2)cc1Cl,88*,-3,88*,-17,-0.47,92*
CCNc1nc(NCC)nc(Oc2ccc(N)cc2)n1,0,-9,78*,-8,-0.08,30
Cc1[nH][nH]c(=O)c1C(c1c(C)[nH][nH]c1=O)c1cn(Cc2cccc3ccccc23)c2ccccc12,-23,2,0,8,-1.8,nt
COc1ccc(OCC(=O)N/N=C/C2CC=CCC2)cc1 (stereo unspecified),1,-3,1,-10,0.39,nt
CC(C)(C)/C(O)=C/c1nc2ccccc2oc1=O,10,9,88*,-5,-2.6,8
Cc1cc(NC(=O)CSc2nnc(NCc3ccccc3)s2)no1,3,-2,1,nt,-1.2,nt
C=CCn1c(CNC(=O)c2cccs2)nnc1SCC(=O)c1ccc(Br)cc1,-1,-1,0,-9,-0.19,nt
COCn1c(-c2ccc(OC)c(OC)c2)nc2ccccc21,0,-6,0,-11,-0.5,nt
O=C(NCc1nc(-c2ccccc2)no1)c1ccc2c(c1)OCO2,0,0,-1,6,-0.51,nt
